# Laboratory results taken from ChEMBL document CHEMBL4000219, “Synthesis and biological evaluation of naphthoquinone-coumarin conjugates as topoisomerase II inhibitors” (Bioorg Med Chem Lett, 2017).
# Activity calls are given as the source filed them. The calls are words filed in the database; no cut-off is given here.
# Key:
# [1] = biological target: T1, DNA topoisomerase 2-alpha (Homo sapiens, UniProt P11388); experiment: Poison activity at human topoisomerase-2 alpha expressed in baculovirus infected insect cells assessed as stabilization of cleavage complex at 100 uM using pRYG DNA as substrate after 10 mins by ethidium bromide staining based agarose gel electrophoresis method
# Method in brief: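 Cleavage assay: 10U hTopoII on negatively supercoiled pRYG plasmid, in 1% (v/v) DMSO. Etoposide as positive control. Agarose gel run in the presence of ethidium bromide separates supercoiled substrate from linearized plasmid intermediate.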
# [2] = biological target: T1, DNA topoisomerase 2-alpha; experiment: Inhibition of human topoisomerase-2 alpha expressed in baculovirus infected insect cells assessed as reduction in enzyme-meditaed supercoiled pRYG DNA substrate relaxation at 100 uM in presence of buffer containing DTT after 30 mins by agarose gel electrophoresis method
# Method in brief: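 2U hTopoII on covalently closed negatively supercoiled pRYG plasmid, in 1% (v/v) DMSO. Commercial reaction buffer containing DTT. Etoposide, ICRF-187 and merbarone as controls. Agarose gel run without ethidium bromide separates supercoiled forms from relaxed topoisomers.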
# [3] = biological target: T1, DNA topoisomerase 2-alpha; experiment: Inhibition of human topoisomerase-2 alpha expressed in baculovirus infected insect cells assessed as reduction in enzyme-meditaed supercoiled pRYG DNA substrate relaxation at 100 uM in presence of buffer containing 2-mercaptoethanol after 30 mins by agarose gel electrophoresis method
# Method in brief: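 2U hTopoII on covalently closed negatively supercoiled pRYG plasmid, in 1% (v/v) DMSO. Home-made reaction buffer with 2-mercaptoethanol as reducing agent. Etoposide, ICRF-187 and merbarone as controls. Agarose gel run without ethidium bromide separates supercoiled substrate from relaxed topoisomers.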
# [4] = biological target: T1, DNA topoisomerase 2-alpha; experiment: (§1) Inhibition of human topoisomerase-2 alpha ATPase activity expressed in baculovirus infected insect cells assessed as disappearance of NADH at 30 uM using pBR322 DNA as substrate preincubated for 10 mins followed by ATP addition measured up to 35 mins by spectrophotometric based pyruvate kinase/lactate dehydrogenase coupled enzyme assay relative to control
# Method in brief: (§2)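 hTopoII ATPase measured in an ATPase/pyruvate kinase/lactate dehydrogenase linked assay as decline of NADH absorbance at 340 nm. Activity expressed as percent of 1% DMSO control.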
# [5] = biological target: T1, DNA topoisomerase 2-alpha; experiment: Inhibition of human topoisomerase-2 alpha expressed in baculovirus infected insect cells assessed as reduction in enzyme-meditaed supercoiled pRYG DNA substrate relaxation in presence of buffer containing DTT after 30 mins by agarose gel electrophoresis method
# Method in brief: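 hTopoII relaxation of supercoiled pRYG plasmid in commercial DTT-containing reaction buffer, with compounds at 10, 30 and 100. Gel bands quantified as percent inhibition. Three independent assays, mean + SEM.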
# Escherichia coli [6] = experiment: Inhibition of Escherichia coli DNA topisomerase-1 assessed as reduction in enzyme-mediated relaxation of supercoiled pBlueScript 2 KS+ DNA substrate at 100 uM after 1 hr by agarose gel electrophoresis method
# Method in brief: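 2.5U E. coli TopoI acting on supercoiled monomer substrate, in 1% (v/v) DMSO. Chloroquine and etoposide as controls. Agarose gel run without ethidium bromide separates supercoiled substrate from relaxed products.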
# [7] = biological target: T1, DNA topoisomerase 2-alpha; experiment: as §1, with “100” for “30”; method in brief: as §2
# Escherichia coli [8] = experiment: Inhibition of Escherichia coli DNA gyrase assessed as reduction in enzyme-mediated supercoiling activity at 100 uM using ladder of partially relaxed pBlueScript 2 KS+ DNA as substrate after 1 hr by agarose gel electrophoresis method
# Method in brief: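 2.5U E. coli DNA gyrase acting on a ladder of partially relaxed forms as substrate, in 1% (v/v) DMSO. Agarose gel run without ethidium bromide separates the relaxed ladder from monomeric supercoiled product.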
# [9] = biological target: T1, DNA topoisomerase 2-alpha; experiment: as §1, with “10” for “30”; method in brief: as §2
# Escherichia coli [10] = experiment: Inhibition of Escherichia coli DNA topisomerase-1 assessed as reduction in enzyme-mediated unwinding activity at 100 uM using ladder of partially relaxed pBlueScript 2 KS+ DNA as substrate after 1 hr by agarose gel electrophoresis method
# Method in brief: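 E. coli TopoI unwinding assay for intercalation: a ladder of partially relaxed forms as substrate, in 1% (v/v) DMSO. Chloroquine as control. Agarose gel run without ethidium bromide separates the ladder from relaxed products.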
# T1 sequence (P11388 whole entry): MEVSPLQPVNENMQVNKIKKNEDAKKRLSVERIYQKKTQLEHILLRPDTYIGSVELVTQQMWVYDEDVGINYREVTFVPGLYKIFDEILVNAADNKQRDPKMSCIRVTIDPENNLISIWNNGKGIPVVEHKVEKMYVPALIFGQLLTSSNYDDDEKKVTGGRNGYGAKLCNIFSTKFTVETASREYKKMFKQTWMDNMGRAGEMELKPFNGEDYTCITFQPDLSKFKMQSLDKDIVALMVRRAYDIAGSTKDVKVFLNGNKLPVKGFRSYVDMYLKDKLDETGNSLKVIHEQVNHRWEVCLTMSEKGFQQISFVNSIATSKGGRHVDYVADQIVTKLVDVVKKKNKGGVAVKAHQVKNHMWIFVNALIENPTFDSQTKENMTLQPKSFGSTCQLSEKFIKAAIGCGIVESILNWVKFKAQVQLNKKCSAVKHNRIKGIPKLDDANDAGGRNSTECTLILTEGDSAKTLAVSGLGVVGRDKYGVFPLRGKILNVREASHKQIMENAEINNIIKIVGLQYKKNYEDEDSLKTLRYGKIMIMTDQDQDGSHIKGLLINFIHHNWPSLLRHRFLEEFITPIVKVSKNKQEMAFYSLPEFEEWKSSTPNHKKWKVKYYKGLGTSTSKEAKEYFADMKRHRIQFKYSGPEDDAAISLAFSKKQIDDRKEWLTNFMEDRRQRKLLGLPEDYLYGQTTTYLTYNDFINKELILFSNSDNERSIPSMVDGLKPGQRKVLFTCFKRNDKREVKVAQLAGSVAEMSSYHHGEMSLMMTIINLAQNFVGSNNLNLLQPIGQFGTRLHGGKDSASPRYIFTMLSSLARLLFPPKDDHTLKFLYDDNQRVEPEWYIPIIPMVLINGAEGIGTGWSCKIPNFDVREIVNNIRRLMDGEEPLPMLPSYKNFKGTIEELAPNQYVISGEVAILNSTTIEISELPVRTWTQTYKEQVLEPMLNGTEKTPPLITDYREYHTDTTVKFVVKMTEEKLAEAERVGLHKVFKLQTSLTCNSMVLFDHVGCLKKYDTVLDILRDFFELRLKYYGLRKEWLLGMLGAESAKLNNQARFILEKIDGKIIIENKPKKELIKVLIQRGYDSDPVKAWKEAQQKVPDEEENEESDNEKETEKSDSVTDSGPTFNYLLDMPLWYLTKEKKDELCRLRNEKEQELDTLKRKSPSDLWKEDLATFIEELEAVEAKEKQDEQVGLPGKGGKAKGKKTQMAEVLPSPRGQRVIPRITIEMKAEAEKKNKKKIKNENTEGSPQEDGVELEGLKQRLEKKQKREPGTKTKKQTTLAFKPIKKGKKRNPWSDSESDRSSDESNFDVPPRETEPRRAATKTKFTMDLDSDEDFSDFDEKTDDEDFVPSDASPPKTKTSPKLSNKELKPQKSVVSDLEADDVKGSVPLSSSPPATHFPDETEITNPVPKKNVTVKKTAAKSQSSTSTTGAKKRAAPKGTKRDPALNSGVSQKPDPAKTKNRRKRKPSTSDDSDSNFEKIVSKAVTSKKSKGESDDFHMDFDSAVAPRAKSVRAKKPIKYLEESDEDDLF
Structure (SMILES),Activity [1],inhibition [2],inhibition [3],inhibition [4],IC50 [5],inhibition (Escherichia coli [6]),inhibition [7],inhibition (Escherichia coli [8]),inhibition [9],inhibition (Escherichia coli [10])
COc1cc([C@@H]2c3cc4c(cc3[C@@H](O[C@@H]3O[C@@H]5CO[C@@H](C)O[C@H]5[C@H](O)[C@H]3O)[C@H]3COC(=O)[C@H]23)OCO4)cc(OC)c1O,Active,Active,inactive,–,–,–,–,–,–,–
O=C1C(O)=C(C(c2ccccc2F)c2c(O)c3ccccc3oc2=O)C(=O)c2ccccc21 (centres undefined),inactive,Active,Active,30%,10 to 30 µM,inactive,82%,inactive,24%,inactive
O=C1C(O)=C(C(c2ccc(Cl)cc2)c2c(O)c3ccccc3oc2=O)C(=O)c2ccccc21 (centres undefined),inactive,Active,Active,78%,10 to 30 µM,inactive,94%,inactive,61%,inactive
O=C1C(O)=C(C(c2ccc(Br)cc2)c2c(O)c3ccccc3oc2=O)C(=O)c2ccccc21 (centres undefined),inactive,Active,Active,57%,10 to 30 µM,inactive,96%,inactive,40%,inactive
O=C1C(O)=C(C(c2ccc3c(c2)OCO3)c2c(O)c3ccccc3oc2=O)C(=O)c2ccccc21 (centres undefined),inactive,Active,Active,67%,10 to 30 µM,inactive,94%,inactive,43%,inactive
O=C(O)c1cn(C2CC2)c2cc(N3CCNCC3)c(F)cc2c1=O,–,–,–,–,–,–,–,Active,–,–
CCN(CC)CCCC(C)Nc1ccnc2cc(Cl)ccc12 (centres undefined),–,–,–,–,–,Active,–,–,–,–
O=C1C(O)=C(C(c2ccc([N+](=O)[O-])cc2)c2c(O)c3ccccc3oc2=O)C(=O)c2ccccc21 (centres undefined),inactive,Active,Active,39%,10 to 30 µM,inactive,61%,inactive,34%,inactive
O=C1NC(=S)NC(=O)C1C(=O)Nc1ccccc1,–,Active,inactive,–,–,–,–,–,–,–
O=C1C(O)=C(C(c2ccccc2)c2c(O)c3ccccc3oc2=O)C(=O)c2ccccc21 (centres undefined),inactive,Active,Active,87%,10 to 30 µM,inactive,94%,inactive,69%,inactive
O=C1C(O)=C(C(c2ccc(F)cc2)c2c(O)c3ccccc3oc2=O)C(=O)c2ccccc21 (centres undefined),inactive,Active,Active,90%,10 to 30 µM,inactive,94%,inactive,67%,inactive
C[C@@H](CN1CC(=O)NC(=O)C1)N1CC(=O)NC(=O)C1,–,Active,inactive,–,–,–,–,–,–,–
